High-throughput results deposited in PubChem BioAssay by several laboratories.
PAFAH2 FP inh: PAFAH2 (human) inhibition; recombinant PAFAH2, FP-rhodamine activity probe, fluorescence polarization; inhibition, % at 3.39 µM; 340,000 tested, 0.99% active; AID 492956;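 active = inhibition above the mean over all tested compounds plus 3 SD, cut at about 30% in these data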;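 note: inhibitors block probe labeling of enzyme so polarization drops; 0% = enzyme with DMSO and 100% = wells lacking PAFAH2 protein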
PAFAH1B2 FP inh: inhibitors of human PAFAH1B2; P68402; recombinant PAFAH1B2, FP-rhodamine activity probe, fluorescence polarization; inhibition, % at 3.39 µM; 340,000 tested, 1.2% active; AID 492953;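 active = inhibition above the mean of all tested compounds plus 3 SD, cut at about 24% in these data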;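 note: 0% = enzyme with DMSO and 100% = wells lacking PAFAH1B2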
Target sequence (P68402 whole entry, looked up): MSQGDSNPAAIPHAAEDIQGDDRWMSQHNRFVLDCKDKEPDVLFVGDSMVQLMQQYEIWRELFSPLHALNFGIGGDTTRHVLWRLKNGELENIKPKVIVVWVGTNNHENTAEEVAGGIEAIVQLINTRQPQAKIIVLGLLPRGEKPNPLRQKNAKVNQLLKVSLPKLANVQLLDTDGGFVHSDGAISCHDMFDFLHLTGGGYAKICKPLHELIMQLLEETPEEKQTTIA
pPAFAH FP inh: inhibitors of human plasma PAF acetylhydrolase (pPAFAH). Q13093. recombinant pPAFAH, FP-rhodamine probe fluorescence polarization. inhibition, % at 3.39 µM. 330,000 tested, 1.5% active. AID 463082;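 active = inhibition above the mean inhibition across the screen plus 3 SD, cut at about 25% in these data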;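 note: inhibitors block binding of the rhodamine activity-based probe so polarization drops; 0% = enzyme with DMSO and 100% = wells lacking pPAFAH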
UCH37 DUB inh: blocks the human deubiquitinase UCH37. Q9Y5K5. purified proteasome/UCH37, Ub-AMC cleavage fluorescence. inhibition, % (no concentration beside the values). 330,000 tested, 0.33% active. AID 588478;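 active = mean inhibition over replicate wells above about 20%, limit read from the data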;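 note: 0% = compound-free wells with enzyme and 100% = wells lacking proteasome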
Target sequence (Q9Y5K5 whole entry, looked up): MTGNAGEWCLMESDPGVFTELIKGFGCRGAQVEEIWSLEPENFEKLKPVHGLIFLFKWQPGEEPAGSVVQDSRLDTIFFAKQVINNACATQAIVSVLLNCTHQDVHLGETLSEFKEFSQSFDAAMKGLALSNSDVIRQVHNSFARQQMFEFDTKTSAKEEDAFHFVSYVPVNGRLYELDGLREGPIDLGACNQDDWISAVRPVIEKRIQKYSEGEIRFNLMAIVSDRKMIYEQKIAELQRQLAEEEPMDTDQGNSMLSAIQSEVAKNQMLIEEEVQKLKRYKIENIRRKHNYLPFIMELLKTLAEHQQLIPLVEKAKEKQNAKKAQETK
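Schedule: 30 min plus 25 min, room temperature / Material: human UCH37 within purified proteasomes / Technique: AMC fluorescence intensity at 355/460 nm / Buffer or medium: pH 7.4 Tris-HCl (50 mM) with ovalbumin, ATP-MgCl2, DTT / Controls: wells without proteasome as full block, compound-free enzyme plus substrate as uninhibited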
PAFAH1B3 inh: inhibitors of human PAFAH1B3; Q15102; recombinant PAFAH1B3, FP-rhodamine probe, fluorescence polarization; inhibition, % at 3.39 µM; 340,000 tested, 0.28% active; AID 492972;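 active = inhibition above the screen-wide average of all tested compounds plus 3 SD, cut at about 25% in these data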;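 note: 0% = enzyme with DMSO only and 100% = wells lacking PAFAH1B3 protein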
NR3A LBD binder: modulates the human NR3A ligand-binding domain | NR3A LBD differential scanning fluorimetry, Tm shift; 0% = protein alone, 100% = glycine-bound protein | Tm shift relative to glycine control, % at 25 µM | 340,000 tested, 2.5% active;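 active = melting temperature shift of at least 10% of the positive control shift, at one fixed dose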
Active calls of the source: *. Shown are actives, neighbours in structure and some others; about 4.8% of the full set was active somewhere.

What do the screens show for `COc1cc(S(=O)(=O)Nc2ccc(C)cc2)ccc1NC(=O)c1ccncc1`?
PAFAH2 FP inh: 6.0; PAFAH1B2 FP inh: -0.4; pPAFAH FP inh: 33.9*; UCH37 DUB inh: 6.5; PAFAH1B3 inh: 2.2; NR3A LBD binder: 0.3

Results for COc1cccc(NC(=O)CN(C)C(=O)/C=C/c2cn(-c3ccccc3)nc2-c2ccc(OC)c(OC)c2)c1 ?
PAFAH2 FP inh: -57.8; PAFAH1B2 FP inh: -21.6; UCH37 DUB inh: -171.4; PAFAH1B3 inh: -23.9; NR3A LBD binder: -1.0

How did Cc1ccccc1C(=O)Nc1nnc(CC(=O)NN=Cc2cn(Cc3ccccc3)c3ccccc23)s1 do in these assays?
UCH37 DUB inh: 5.7

What do the screens show for `CCN(CC)c1ccc(NC(=O)CSc2ccsc2[N+](=O)[O-])c(C)c1`?
PAFAH2 FP inh: 9.8; PAFAH1B2 FP inh: 0.0; pPAFAH FP inh: 28.1*; UCH37 DUB inh: 7.4; PAFAH1B3 inh: 8.1; NR3A LBD binder: -5.2

Results for N#Cc1c(N=Cc2cccnc2)sc2c1CCCC2 ?
UCH37 DUB inh: 7.0

Results for N#CCn1cc(C=NNC(=O)c2cc3c(ccc4ccccc43)o2)c2ccccc21 ?
UCH37 DUB inh: -99.0

How did Cc1ccc2cc(C#N)c(N3CCCN(S(=O)(=O)c4ccccc4)CC3)nc2c1C do in these assays?
PAFAH2 FP inh: -3.8; PAFAH1B2 FP inh: -0.1; pPAFAH FP inh: 3.6; UCH37 DUB inh: -15.8; PAFAH1B3 inh: 1.9; NR3A LBD binder: 11.1*

What do the screens show for `Oc1ccc(C2=Nn3c(nnc3-c3ccco3)SC2)cc1O`?
PAFAH2 FP inh: 49.3*; PAFAH1B2 FP inh: 28.6*; pPAFAH FP inh: 31.5*; UCH37 DUB inh: 2.3; PAFAH1B3 inh: 50.0*; NR3A LBD binder: 0.8

How did CCOc1cc(-c2nn3cnnc3s2)cc(OCC)c1OCC do in these assays?
PAFAH2 FP inh: -9.0; PAFAH1B2 FP inh: -3.8; pPAFAH FP inh: 27.9*; UCH37 DUB inh: -1.5; PAFAH1B3 inh: 1.2; NR3A LBD binder: -0.4

What do the screens show for `CN(C)S(=O)(=O)c1cccc(NC(=S)NNC(=O)c2cc3ccccc3cc2O)c1`?
PAFAH2 FP inh: 15.0; PAFAH1B2 FP inh: 8.4; pPAFAH FP inh: 28.2*; PAFAH1B3 inh: 6.8; NR3A LBD binder: 21.9*

What do the screens show for `CCCCC(=O)NC(c1ccc(N(CC)CC)cc1)c1ccc2cccnc2c1O` (stereo not given)?
PAFAH2 FP inh: 1.9; PAFAH1B2 FP inh: 4.3; pPAFAH FP inh: 26.0*; PAFAH1B3 inh: 0.5; NR3A LBD binder: -1.2

How did N#Cc1nc(COc2ccc(Br)cc2)oc1NCCCn1ccnc1 do in these assays?
PAFAH2 FP inh: -0.1; PAFAH1B2 FP inh: 24.9*; pPAFAH FP inh: 1.3; UCH37 DUB inh: -2.8; PAFAH1B3 inh: -0.6; NR3A LBD binder: -4.1

Results for O=C(CSc1nnc(-c2ccc(O)cc2)o1)Nc1cccc(O)c1 ?
PAFAH2 FP inh: 0.9; PAFAH1B2 FP inh: 7.5; pPAFAH FP inh: 0.6; UCH37 DUB inh: 1.8; PAFAH1B3 inh: 5.8; NR3A LBD binder: 17.7*

Results for CC12CC3CC(C)(C1)CC(C(=O)Nc1nncs1)(C3)C2 ?
PAFAH2 FP inh: -8.4; PAFAH1B2 FP inh: 27.7*; pPAFAH FP inh: 3.4; UCH37 DUB inh: 2.0; PAFAH1B3 inh: -0.9; NR3A LBD binder: -3.4

How did O=c1[nH]c(=S)n(C2CCCCC2)c(O)c1C=NCCN1CCOCC1 do in these assays?
PAFAH2 FP inh: 3.6; PAFAH1B2 FP inh: 28.6*; pPAFAH FP inh: 6.7; UCH37 DUB inh: 7.5; PAFAH1B3 inh: 4.1; NR3A LBD binder: 0.9

How did C(=NN1CCN(C2c3ccccc3-c3ccccc32)CC1)c1ccncc1 do in these assays?
UCH37 DUB inh: 1.1

How did ON=Cc1ccccc1OCc1ccc(Cl)cc1 do in these assays?
UCH37 DUB inh: 2.5

Results for Nc1nonc1-n1nnc(C(=O)NN=Cc2cccc(Cl)c2)c1-c1ccc2c(c1)OCO2 ?
UCH37 DUB inh: 3.3

Results for COc1cccc(C(C)=NNC(=O)c2cc(-c3cccnc3)nc3ccccc23)c1 ?
UCH37 DUB inh: -0.2

Results for CCc1cccc(Nc2cnn(C34C[C@@H]5C[C@@H](CC(CC(=O)O)(C5)C3)C4)c(=O)c2Cl)c1 ?
PAFAH2 FP inh: -1.3; PAFAH1B2 FP inh: 32.3*; pPAFAH FP inh: -0.6; UCH37 DUB inh: 12.4; PAFAH1B3 inh: 2.0; NR3A LBD binder: -0.9

What do the screens show for `N#Cc1ccccc1NC(=O)CC1c2ccccc2Oc2ccccc21`?
PAFAH2 FP inh: 7.7; PAFAH1B2 FP inh: 4.4; pPAFAH FP inh: 2.5; UCH37 DUB inh: 4.2; PAFAH1B3 inh: -0.7; NR3A LBD binder: 13.1*

How did CCOc1cc(/C=C2\N=C(SC)SC2=O)cc([N+](=O)[O-])c1OC(C)=O do in these assays?
PAFAH2 FP inh: 11.7; PAFAH1B2 FP inh: 13.5; pPAFAH FP inh: 16.6; UCH37 DUB inh: 8.3; PAFAH1B3 inh: 1.9; NR3A LBD binder: 4.6

How did CC(O)C(=O)NN=Cc1cccc(Cl)c1Cl (stereo not given) do in these assays?
UCH37 DUB inh: 3.8

What do the screens show for `N#CCC(=O)c1ccccc1Oc1ccc(Cl)cc1`?
PAFAH2 FP inh: -6.6; PAFAH1B2 FP inh: 6.1; pPAFAH FP inh: 25.0*; UCH37 DUB inh: -4.1; PAFAH1B3 inh: 3.1; NR3A LBD binder: -2.5

How did COc1ccc(N2CCN(C(=O)c3ccc(CSc4ccccc4)cc3)CC2)cc1 do in these assays?
PAFAH2 FP inh: 1.9; PAFAH1B2 FP inh: 25.9*; pPAFAH FP inh: 6.7; UCH37 DUB inh: 1.7; PAFAH1B3 inh: 5.0; NR3A LBD binder: 0.5

What do the screens show for `COc1ccccc1C(=O)NCC(=O)N1CCN(S(=O)(=O)c2ccccc2C(F)(F)F)CC1`?
PAFAH2 FP inh: 6.4; PAFAH1B2 FP inh: 2.7; pPAFAH FP inh: 0.4; UCH37 DUB inh: -1.5; PAFAH1B3 inh: 8.4; NR3A LBD binder: 1.7

Results for CCCOC(=O)c1ccc(NC(=O)COC(=O)C2CCN(c3ccc(C(F)(F)F)cn3)CC2)cc1 ?
PAFAH2 FP inh: -27.4; PAFAH1B2 FP inh: -12.7; PAFAH1B3 inh: -22.6; NR3A LBD binder: 21.2*

What do the screens show for `Cc1ccc(S(=O)(=O)N[C@@H](Cc2ccccc2)C(=O)CCl)cc1`?
PAFAH2 FP inh: 11.0; PAFAH1B2 FP inh: 24.4*; pPAFAH FP inh: 1.4; PAFAH1B3 inh: 7.4; NR3A LBD binder: -13.6

How did Oc1ccc(N2CCN(C(=S)NCCc3ccccc3)CC2)cc1 do in these assays?
PAFAH2 FP inh: -0.5; PAFAH1B2 FP inh: 1.2; pPAFAH FP inh: 29.3*; UCH37 DUB inh: 4.0; PAFAH1B3 inh: 6.7; NR3A LBD binder: 2.5

What do the screens show for `COC(=O)C=c1sc2n(c1=O)C(C)=CC(C)(C)N=2`?
UCH37 DUB inh: 2.0

How did CCOC(=O)C1=C(C)N=c2sc(=Cc3ccc(OCC(=O)O)cc3)c(=O)n2C1c1ccccc1OC (stereo not given) do in these assays?
UCH37 DUB inh: 12.6
